{"source": "paper PMC3306499", "about": "(ACS Chemical Biology, 2012)", "key": {"human A3G (APOBEC3G)": {"molecular_target": "human A3G (APOBEC3G) (Homo sapiens, UniProt Q9HC16)", "sequence (Q9HC16 whole entry)": "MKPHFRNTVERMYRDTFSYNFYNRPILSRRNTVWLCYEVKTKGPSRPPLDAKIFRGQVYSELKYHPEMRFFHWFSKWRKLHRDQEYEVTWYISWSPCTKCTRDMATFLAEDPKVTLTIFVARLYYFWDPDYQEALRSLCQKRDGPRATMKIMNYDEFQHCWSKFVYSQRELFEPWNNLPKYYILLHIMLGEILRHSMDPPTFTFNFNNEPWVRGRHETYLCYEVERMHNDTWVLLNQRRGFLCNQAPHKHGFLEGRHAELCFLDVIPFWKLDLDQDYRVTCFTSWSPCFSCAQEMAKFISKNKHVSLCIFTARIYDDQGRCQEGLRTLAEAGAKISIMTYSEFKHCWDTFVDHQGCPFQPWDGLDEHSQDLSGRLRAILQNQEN", "assay": "fluorescence-based ssDNA cytosine deaminase assay, A3G", "format": "biochemical", "details": "read-out: IC50 Values A3G; dose response, purified full-length A3G-mycHis"}, "human A3A (APOBEC3A)": {"molecular_target": "human A3A (APOBEC3A) (Homo sapiens, UniProt P31941)", "sequence (P31941 whole entry)": "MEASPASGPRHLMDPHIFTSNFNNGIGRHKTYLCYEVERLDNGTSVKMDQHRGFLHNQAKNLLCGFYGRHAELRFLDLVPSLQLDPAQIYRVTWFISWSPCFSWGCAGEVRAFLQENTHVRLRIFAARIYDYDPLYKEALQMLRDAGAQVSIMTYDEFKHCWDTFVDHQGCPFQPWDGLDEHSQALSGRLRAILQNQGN", "assay": "fluorescence-based ssDNA cytosine deaminase assay, A3A", "format": "biochemical", "details": "read-out: IC50 Values A3A; dose response, purified A3A-mycHis"}, "[1]": {"molecular_target": "E. coli uracil DNA glycosylase (UDG) (Escherichia coli, UniProt P12295)", "sequence (P12295 whole entry)": "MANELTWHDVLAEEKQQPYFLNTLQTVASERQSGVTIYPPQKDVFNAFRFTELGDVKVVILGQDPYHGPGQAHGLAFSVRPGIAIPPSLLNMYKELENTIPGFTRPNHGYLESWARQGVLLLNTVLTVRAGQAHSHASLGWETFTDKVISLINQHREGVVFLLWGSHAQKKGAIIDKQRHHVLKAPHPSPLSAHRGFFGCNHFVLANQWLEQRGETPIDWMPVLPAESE", "assay": "UDG assay", "format": "biochemical", "details": "read-out: IC50 Values UDG; no deaminase, uracil ssDNA substrate"}, "HIV-1 RNase H": {"molecular_target": "HIV-1 RNase H (Human immunodeficiency virus type 1 group M subtype B, UniProt P04585)", "assay": "HIV-1 RNase H inhibition assay", "format": "biochemical", "details": "read-out: IC50 Values RNase H; A3G inhibitors, this study"}, "A3G-ssDNA complex": {"molecular_target": "A3G-ssDNA complex (Homo sapiens, UniProt Q9HC16)", "sequence (Q9HC16 whole entry, one chain of several)": "as the sequence (Q9HC16 whole entry) above", "assay": "EMSA of A3G-ssDNA complex formation", "format": "binding", "details": "0.64 μM A3G, 0.08 μM ssDNA, 50 μM compound, dose response 2, 5, 10 μM"}, "A3G-C308A": {"molecular_target": "A3G-C308A (Homo sapiens, UniProt Q9HC16, C308A)", "sequence (Q9HC16 whole entry C308A)": "as the sequence (Q9HC16 whole entry) above, with C308A counted along it", "assay": "deaminase assay with A3G-C308A mutant", "format": "biochemical", "details": "varying concentrations, parallel to wildtype A3G", "outline": "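Full-length human A3G-C308A-mycHis and wildtype A3G were purified from HEK293T cells via the C-terminal His6 tag and assayed in parallel over varying test compound concentrations. Enzyme was diluted in Tris pH 7.4 buffer with protease inhibitors, then incubated 2 h at 37 °C with 10 pmol 6-FAM/TAMRA ssDNA and UDG. NaOH was added for 30 min at 37 °C, then neutralised. Fluorescence read at ex 490/em 520 nm.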"}, "A3G C321A": {"molecular_target": "A3G C321A (Homo sapiens, UniProt Q9HC16, C321A)", "sequence (Q9HC16 whole entry C321A)": "as the sequence (Q9HC16 whole entry) above, with C321A counted along it", "assay": "deaminase assay with A3G-C321A mutant", "format": "biochemical", "details": "dose response, parallel to wildtype A3G", "outline": "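Wildtype A3G and the C321A mutant were purified side by side as myc-His proteins (>80% homogeneity) from HEK293T cells and tested at varying test compound concentrations. Reactions ran 2 h at 37 °C with 6-FAM/TAMRA ssDNA and UDG, followed by NaOH cleavage, neutralisation and fluorescence at 490/520 nm. Triplicates were normalised to DMSO-only controls and given as mean with SD.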"}, "full-length A3G Cys321": {"molecular_target": "full-length A3G Cys321 (Homo sapiens, UniProt Q9HC16)", "sequence (Q9HC16 whole entry)": "as the sequence (Q9HC16 whole entry) above", "assay": "LC-MS/MS of tryptic peptides of inhibitor-treated A3G", "format": "binding", "details": "full-length A3G incubated with compound, in-gel trypsin digestion"}, "murine model of diabetes": {"tested_on": "murine model of diabetes", "details": "oral dosing; cited from earlier work"}}, "data": [{"smiles": "CN(N=O)c1ccc(O)c(O)c1", "note": "[MN30, Methyl-3,4-dephostatin]", "values": [{"measurement": "IC50", "setting": "human A3G (APOBEC3G)", "result": 9.1, "unit": "µM"}, {"measurement": "IC50", "setting": "human A3A (APOBEC3A)", "result": "> 200", "unit": "µM"}, {"measurement": "IC50", "setting": "[1]", "result": "> 200", "unit": "µM"}, {"measurement": "IC50", "setting": "HIV-1 RNase H", "result": "> 25", "unit": "µM"}, {"measurement": "inhibition of A3G's ssDNA binding activity (A3G-ssDNA complex formation)", "setting": "A3G-ssDNA complex", "result": "no inhibition"}, {"measurement": "susceptibility of A3G-C308A deaminase activity to inhibition", "setting": "A3G-C308A", "result": "wildtype susceptibility"}, {"measurement": "susceptibility of A3G C321A deaminase activity to inhibition", "setting": "A3G C321A", "result": "fully resistant"}, {"measurement": "mass addition to C321 containing tryptic peptide (covalent modification)", "setting": "full-length A3G Cys321", "result": 167.11, "unit": "Da"}, {"measurement": "efficacy in a murine model of diabetes", "setting": "murine model of diabetes", "result": "demonstrated efficacy"}]}]}
